Laboratory results published in ChEMBL document CHEMBL5715946 (Chem Biol, 2010).
Calls of active or inactive are those of the source. The rule behind the calls is not given here.

Assays:
[1] = target: Macrophage migration inhibitory factor (Rattus norvegicus) (UniProt P30904); test: Binding affinity to BTZO-12 sensor chip immobilized recombinant rat MIF expressed in Escherichia coli BL21 (DE3) at pH 7.3 by SPR analysis
Method in brief: (§1)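 SPR on a BTZO-12-type sensor chip with purified recombinant rat MIF, binding compared at pH 6.0 and pH 7.3.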

[2] = target: Macrophage migration inhibitory factor (Rattus norvegicus) (UniProt P30904); test: Binding affinity to BTZO-12 sensor chip immobilized recombinant rat MIF expressed in Escherichia coli BL21 (DE3) at pH 6 by SPR analysis; method in brief: as §1
[3] = Upregulation of thioredoxin reductase gene expression in serum-deprived neonatal Wistar rat cardiomyocyte at 0.37 uM incubated for 21 hrs by microarray analysis relative to control; format: functional, Cardiac muscle cell
Method in brief: (§2)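 Primary neonatal rat cardiomyocytes, isolated by proteinase digestion with preplating to deplete nonmyocytes, cultured in serum-free medium with or without 0.37 μM compound for 21 hr. Total RNA was recovered and global expression profiled on an Affymetrix GeneChip rat genome U34A array (about 7000 known genes). Change is relative to untreated cells.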

[4] = Upregulation of 3-methylcholanthrene-inducible UDP-glucuronosyltransferase gene expression in serum-deprived neonatal Wistar rat cardiomyocyte at 0.37 uM incubated for 21 hrs by microarray analysis relative to control; format: functional, Cardiac muscle cell
Method in brief: (§3)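 Primary neonatal rat cardiomyocytes cultured with or without 0.37 μM compound in serum-free medium for 21 hr. Total RNA profiled on the rat genome U34A GeneChip array (about 7000 known genes).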

[5] = target: T1, Glutathione S-transferase alpha-1 (Rattus norvegicus) (UniProt P00502); test: Binding affinity to rat N-terminal 6His-tagged truncated GST Ya expressed in Escherichia coli BL21 (DE3) at 400 nM incubated for 6 hrs using labelled compound by scintillation proximity assay
T1 sequence (whole entry): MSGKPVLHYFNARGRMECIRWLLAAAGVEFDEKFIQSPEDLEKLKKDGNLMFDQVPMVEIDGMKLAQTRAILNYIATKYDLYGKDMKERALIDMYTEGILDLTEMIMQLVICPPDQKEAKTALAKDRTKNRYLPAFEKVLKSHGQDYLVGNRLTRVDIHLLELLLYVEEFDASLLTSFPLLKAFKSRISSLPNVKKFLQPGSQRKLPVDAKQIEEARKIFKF
Method in brief: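 Scintillation proximity assay: 6His-tagged protein (hMIF, rat GST Ya or rat VILIP3) captured on copper His-tag SPA beads with [3H]-BTZO-1; emitted light counted on a microplate scintillation counter. Mean of n = 2.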

[6] = Upregulation of glutathione reductase gene expression in serum-deprived neonatal Wistar rat cardiomyocyte at 0.37 uM incubated for 21 hrs by microarray analysis relative to control; format: functional, Cardiac muscle cell; method in brief: as §2
[7] = Upregulation of bilirubin-specific UDP glucuronosyltransferase gene expression in serum-deprived neonatal Wistar rat cardiomyocyte at 0.37 uM incubated for 21 hrs by microarray analysis relative to control; format: functional, Cardiac muscle cell; method in brief: as §3
[8] = Upregulation of glutathione S-transferase Ya subunit gene expression in serum-deprived neonatal Wistar rat cardiomyocyte at 0.37 uM incubated for 21 hrs by microarray analysis relative to control; format: functional, Cardiac muscle cell; method in brief: as §2

Sequence of Macrophage migration inhibitory factor (Rattus norvegicus) (P30904 2-115 limits assumed): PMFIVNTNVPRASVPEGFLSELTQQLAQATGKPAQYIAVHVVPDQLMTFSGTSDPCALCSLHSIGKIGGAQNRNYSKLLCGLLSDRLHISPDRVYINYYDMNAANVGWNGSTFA

## O=c1nc(-c2ccccn2)sc2ccccc12 [BTZO-1]
[1]
  Activity: Active
[2]
  Activity: Active
[3]
  fold change (FC): 2.8
[4]
  fold change (FC): 2.1
[5]
  Activity: inactive
[6]
  fold change (FC): 4.4
[7]
  fold change (FC): 5.2
[8]
  fold change (FC): 12
